Sampled rows, rich in hits. Any-hit rate of the full collection: about 2.8%.
Yeast life ext: yeast lifespan extension. S. cerevisiae growth with nicotinamide, OD615; deaD strain in restrictive glucose medium. inhibition of the nicotinamide effect, % at 10 µM. actives 0.68% (n = 130,000);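 active = inhibition above a set limit, placed 3 SD over the median of all compounds, cut at about 26% in these data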
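assay system = DeaD-strain S. cerevisiae | measured by = absorbance at 615 nm | probe or stimulus = nicotinamide 1.5 mM | buffer or medium = CSMM-D glucose medium, restrictive | times = 48 h at 30 °C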
bCat KO growth: beta-catenin-lacking colon tumor cell growth suppression. HCT116 beta-catenin knockout viability, CellTiter-Glo, 60 h; hits give low values. actives 1.5% (n = 140,000). viability, % at 10 µM. AID 818;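 active = viability at or under a set limit, the compound median less 4 SD, cut at about 6% in these data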
PTEN del growth: PTEN-deleted cell growth suppression | HCT116 PTEN-null viability, CellTiter-Glo, 60 h; hits give low values | viability, % at 10 µM | actives 1.2% (n = 140,000) | AID 827;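 active = viability at or below a set limit, 4 SD under the median of all tested compounds, cut at about 3.7% in these data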;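 note: PTEN knockout HCT116 line with beta catenin targeted HCT116 as companion control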
SDO1 yeast rescue: sdo1-depleted yeast growth rescue; actives 0.21% (n = 140,000); z-score at 10 µM; S. cerevisiae sdo1-depleted JHY4D growth rescue, OD600 30 h; hits give high values; pdr5 snq2 efflux-pump mutant strain;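 active = z-score above 3 at both the 24 hr and the 30 hr optical density reads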
BB579 growth dn: reduces growth of yeast BB579 in restrictive medium; S. cerevisiae BB579 growth, OD615, 48 h; inhibition, % at 10 µM; actives 0.51% (n = 140,000);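 active = inhibition above a set limit, 3 SD over the mean compound inhibition, cut at about 44% in these data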
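Detection: OD615 turbidity measurement; Material: Saccharomyces cerevisiae DeaD strain BB579, replicative lifespan model yeast; Timing: 48 h exposure, 30 °C; Doses: single 10 µM dose; Medium: CSMM-D restrictive synthetic medium containing dextrose (glucose); Controls: amphotericin B at 10 µg/mL as positive control.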
A number is an active result; 0 = inactive; - = not tested or not shown.

SMILES	Yeast life ext	bCat KO growth	PTEN del growth	SDO1 yeast rescue	BB579 growth dn
O=C1CC(c2ccccc2)CC(O)=C1C=NCCN1CCN(C(=O)Cc2ccccc2)CC1 (stereo unspecified)	82	0	0	0	0
O=C(NC1CN2CCC1CC2)c1cc(Cl)c([N+](=O)[O-])c2nc[nH]c12 (stereo unspecified)	0	0.8	0.6	0	0
Clc1ccccc1CNC1CN2CCC1CC2 (stereo unspecified)	0	0	0	0	0
COc1ccc(C2SCC(=O)Nc3c2c(C)nn3C2CCOC(C)(C)C2)cc1OC (stereo unspecified)	0	0	-	0	0
CCn1c(O)c(C=Nc2ccc(S(N)(=O)=O)cc2)c(=O)n(CC)c1=S	0	0	0	0	0
CN1CCN(c2c[nH]c(=O)[nH]c2=O)CC1	0	0	0	0	0
CCCCCCCSc1cc(OC)c(CCN(C)C)cc1OC	0	1.2	1.3	0	0
Cc1ccc(-c2nc(N(C)C3CCN(C)CC3)c3ccccc3n2)cc1	0	1.4	1.4	0	0
N[C@@H](Cc1c[nH]c2ccccc12)c1nnc(SCc2ccccc2F)o1	0	0	0	0	0
O=C(Cc1ccccc1)OCCN1CCCCC1	0	0	0	0	0
NS(=O)(=O)c1ccc(N=Cc2c(O)n(C3CCCCC3)c(=O)n(C3CCCCC3)c2=O)cc1	33	0	-	0	0
CN(C)c1ccc(C(=O)c2ccc(N(C)C)cc2)cc1	0	0	0	0	0
COc1ccccc1CCNC1CCC(C(C)(C)C)CC1 (stereo unspecified)	0	0	0	0	0
O=C1c2ccccc2C(=O)N1Cc1nc2ccccc2c(=O)n1-c1ccc(Br)cn1	77	0	0	0	0
O=C1C(=O)c2ccccc2-c2ccccc21	0	1.7	2.2	0	100
COc1cccc(C2CC3C(=O)C=CC2N3Cc2ccccc2)c1 (stereo unspecified)	59	0	0	0	0
CCN(CC)c1ccc(N=Cc2c(O)n(CCc3ccc(OC)c(OC)c3)c(=O)[nH]c2=O)cc1	0	2.7	0	0	0
O=C1NC(=S)N(C2CC2)C(=O)/C1=C/c1ccc2c(c1)CCN2CCCCl	27	0	0	0	0
COCCCn1c(-c2ccc(OC)cc2)cc(C(=O)NC2CCCCCCC2)c1C	0	0	0	0	0
O=C1C(=O)c2cccc3cccc1c23	0	0	0	0	0
CC1(C)C[C@H]2C=C(C=O)[C@]3(C=O)C[C@]3(C)[C@H]2C1	0	2.0	1.8	0	100
COc1ccc(C2SCC(=O)Nc3c2c(=O)[nH]n3C2CCCCCC2)cc1OC (stereo unspecified)	29	0	0	0	0
Cc1ccc(C2N(c3cc(C)on3)C(=O)C3CCCN32)cc1 (stereo unspecified)	0	0	0	0	0
O=C1/C(=C/c2cccc([N+](=O)[O-])c2)N2CCC1CC2	36	0	0	0	0
CCN(CC)S(=O)(=O)c1ccc(N=Cc2c(O)n(-c3ccccc3)c(=O)[nH]c2=O)cc1	0	0	0	0	0
SMILES	Yeast life ext	bCat KO growth	PTEN del growth	SDO1 yeast rescue	BB579 growth dn
Cc1ccc(C2CC(=O)C(C=NCCN3CCN(C(=O)Cc4ccccc4)CC3)=C(O)C2)cc1 (stereo unspecified)	0	0	0	0	0
COc1ccc2nc(NC3=NCCN3)sc2c1	0	0	0	0	0
O=c1[nH]c2ccccc2n1C1CCN(CCCC(c2ccc(F)cc2)c2ccc(F)cc2)CC1	0	1.4	1.1	0	0
CN1CCC(N(C)c2ncnc3ccc(Br)cc23)CC1	0	0	0	0	0
CCCCn1c(=O)c(C(=O)NCc2ccncc2)c(O)c2ccccc21	0	0	0	0	46
COc1ccc(C2SCC(=O)Nc3c2c(=O)[nH]n3C2CCCCCC2)cc1 (stereo unspecified)	0	0	0	0	0
CN1/C(=C\C=Nc2ccccc2)C(C)(C)c2ccccc21	0	0	0	0	0
CN(C)c1ccc(/C=C/[N+](=O)[O-])cc1	0	2.7	3.5	0	0
CCC(=O)c1c(O)n(C2CCCCCC2)c(=O)[nH]c1=O	0	0	0	0	89
O=C1CC(N2CCC(n3c(=O)[nH]c4ccccc43)CC2)C(=O)N1c1ccc(F)cc1 (stereo unspecified)	0	0	0	0	0
O=C(c1ccccc1)C(CN1CCCC1)c1ccccc1 (stereo unspecified)	56	1.8	1.5	0	0
CC1CCC/C=C/C2CC(O)CC2C(O)/C=C/C(=O)O1 (stereo unspecified)	0	2.8	0	0	0
Cc1ccc(N2C(=O)NC(=O)/C(=C\C=C\c3ccco3)C2=O)cc1C	29	0	0	0	0
CCC(C)N1C(=O)/C(=C\c2cc3c4c(c2)CCCN4CCC3)C(=O)NC1=S (stereo unspecified)	30	0	0	0	0
CCCCCSc1cc(OC)c(CCN)cc1OC	0	0	0	0	0
CSCCC(N=Cc1c(O)n(-c2ccc(Cl)cc2)c(=O)[nH]c1=O)C(=O)OC(C)(C)C (stereo unspecified)	0	0	0	0	0
CC[N+](C)(CC)CCCOC(=O)C(O)(c1ccccc1)C1CCCCC1 (stereo unspecified)	-	0	0	0	0
COC(=O)C1CN(C#N)N(c2ccc(Cl)cc2)C12c1ccccc1-c1ccccc12 (stereo unspecified)	-	1.2	1.0	0	0
CN1CSC(=S)N(C)C1	0	0	0	0	86
Cc1nc2c(=O)n(C)c(=O)nc-2n(C)n1	-	1.5	1.5	0	0
N#CCCn1cc(C(=O)Nc2ccccc2Br)c(-c2ccc([N+](=O)[O-])cc2)n1	0	0	0	0	0
CCN(CC)CCCN=Cc1c(O)n(CCc2ccc(OC)c(OC)c2)c(=O)[nH]c1=O	0	0	0	0	0
C=CCn1c(O)c(C(CC)=NCCC2=CCCCC2)c(=O)[nH]c1=O	0	0	0	0	0
CCN(CC)c1ccc(N=Cc2c(O)n(-c3cc(OC)ccc3OC)c(=O)[nH]c2=O)cc1	0	3.0	0	0	0
CCCOP(=O)(OCCC)C(NC(=O)c1ccccc1)=C(Cl)Cl	0	0	0	0	0
SMILES	Yeast life ext	bCat KO growth	PTEN del growth	SDO1 yeast rescue	BB579 growth dn
COC(=O)[C@@H]1C[C@@]1(C)[C@@H](NP(=O)(c1ccccc1)c1ccccc1)c1ccccc1	0	0	0	0	0
Cc1cccnc1-n1c(C)nc2ccccc2c1=O	0	0	0	0	0
CN1/C(=C\C=C\C2=[N+](C)c3ccc4ccccc4c3C2(C)C)C(C)(C)c2ccccc21	0	0.4	0.1	0	87
C/C(=C\c1ccc(N(C)C)cc1)[N+](=O)[O-]	0	0	2.1	0	0
COC1=CCC2([N+](=O)[O-])CN(C)CC1([N+](=O)[O-])C2 (stereo unspecified)	0	0	0	0	0
CCN1C(=O)/C(=C/c2ccc3c(c2)CCN3CCCCl)C(=O)NC1=S	0	0	0	0	0

Compound activity (PubChem)
